Screening results deposited in PubChem by The Scripps Research Institute Molecular Screening Center.
This is a sample that favours compounds with a hit; in the whole collection about 3.3% have one here.
rCAG RNA binder: r(CAG) repeat RNA binding; TO-PRO-1 dye displacement fluorescence; inhibition, % at 3 µM; 370,000 compounds, 1.3% hits;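 active = inhibition above the plate cutoff, the mean of all test compounds on that plate plus 3 SD, cut at about 35% in these data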;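 note: higher means more dye released from RNA so lower well fluorescence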
SIAE primary: blocks human sialic acid acetylesterase; Q9HAT2; SIAE FP-Rh probe binding, fluorescence polarization; inhibition, % at 9.66 µM; 370,000 compounds, 0.69% hits;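 active = inhibition above a cutoff: mean of compounds within the control limits plus 3 SD of those, cut at about 17% in these data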
HTRA1 inh: blocks human HTRA1 serine peptidase. AID 504803. 340,000 compounds, 0.5% hits. inhibition, % at 5.96 µM. recombinant HTRA1, FP-rhodamine activity-based probe, fluorescence polarization. Q92743; in the data active = inhibition above about 36%
ABHD4 inh: ABHD4 (mouse) inhibition, primary FP screen; Q8VD66; purified mABHD4, FP-Rh probe fluorescence polarization; inhibition, % at 8.92 µM; 370,000 compounds, 0.54% hits; AID 720543;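 active = inhibition exceeding the mean over every tested compound plus 3 SD, cut at about 30% in these data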
Target sequence (Q8VD66 whole entry, looked up): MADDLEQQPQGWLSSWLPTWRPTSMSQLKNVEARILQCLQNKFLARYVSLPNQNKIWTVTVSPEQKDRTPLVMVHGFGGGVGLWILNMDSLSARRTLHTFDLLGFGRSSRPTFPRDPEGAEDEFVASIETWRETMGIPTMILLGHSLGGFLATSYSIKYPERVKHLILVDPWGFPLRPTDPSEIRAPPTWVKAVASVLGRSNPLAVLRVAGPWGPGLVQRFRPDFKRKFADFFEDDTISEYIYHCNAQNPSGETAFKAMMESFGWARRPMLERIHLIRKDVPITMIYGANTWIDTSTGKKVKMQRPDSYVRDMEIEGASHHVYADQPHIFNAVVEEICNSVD
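Assay system: mABHD4 protein; medium: HEPES pH 7.0, NaCl, Pluronic buffer; dosing: 8.92 µM, single dose; schedule: 45 min + 60 min at 25 °C; signal: FP readout, ex 525 nm / em 598 nm; read-out: normalized percent inhibition of probe labeling; repeats: single replicate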
PRMT1 FP inh: blocks human protein arginine methyltransferase 1 | AID 652257 | inhibition, % at 2.79 µM | 370,000 compounds, 1.3% hits | recombinant PRMT1, activity-based probe fluorescence polarization;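 active = inhibition above about 21% made by adding two undisclosed values, limit read from the data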
SIAE confirm: human SIAE inhibition, confirmation. SIAE FP-Rh activity-based probe, fluorescence polarization. inhibition, % at 9.66 µM. shares compounds with SIAE primary. 2,300 compounds, 13% hits;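 active = mean inhibition of the replicates above the hit cutoff set in the primary screen, cut at about 17% in these data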;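 note: inhibitors lower polarization as more probe stays unbound to SIAE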
Each line names hits and unclear results; the compound was inactive in the other large screens (follow-up assays come after a bar, where shown).

O=C(O)c1ccccc1C(=O)N(Cc1ccccc1)Cc1ccccc1	none
Cc1c(C(=O)Nc2ccc3c(c2)CCC3)cccc1[N+](=O)[O-]	SIAE primary 17.9 | SIAE confirm inactive
Cc1cc(NS(=O)(=O)c2ccc(NC(=O)c3ccc(Cl)cc3Cl)cc2)no1	none
CN(C)CCCN(C(=O)c1ccc(S(=O)(=O)N(C)Cc2ccccc2)cc1)c1nc2cc3c(cc2s1)OCO3	SIAE primary 22 | SIAE confirm inactive
CCOC(=O)c1ccc(S(=O)(=O)Nc2ccc(N3CCOCC3)cc2)cc1	none
O=C(Nc1ccc2ccccc2c1)c1cccc([N+](=O)[O-])c1	SIAE primary 28.9 | SIAE confirm inactive
Cn1ncc(Br)c1C(=O)O	none
CCOc1ccccc1Nc1nnc(SCC(=O)Nc2ccc3[nH]c(=O)[nH]c3c2)s1	none
Cc1ccc(C)c(SCC(=O)Nc2ccc(C)c(S(=O)(=O)N3CCOCC3)c2)c1	none
CC(C)CCNC(=O)c1cc(-c2ccco2)nc2ccccc12	none
COC(=O)c1cc(-c2cc(Cl)ccc2OC)c(=O)n2c1CCC2	none (no result: HTRA1 inh)
CCCCCCCCN1C(=O)[C@@H](CC(=O)NCCCOCCCC)C[C@@]2(C(=O)OC)C1=C[C@H](C1CCCC1)O[C@@H]2C	none (no result: HTRA1 inh)
CC[C@H](C)[C@@H](CO)NC(=O)[C@H]1O[C@@H](n2ccc(=O)[nH]c2=O)[C@H](O)[C@@H]1O	SIAE primary 88.1 (no result: HTRA1 inh) | SIAE confirm 78.3
COc1cccc(-c2cc(CNC(=O)[C@H]3O[C@@H](n4cnc5c(N)ncnc54)[C@H](O)[C@@H]3O)no2)c1	SIAE primary 19.9 (no result: HTRA1 inh) | SIAE confirm 25.0
CC(C)C(=O)c1cn(CC(=O)O)c2ccccc12	SIAE primary 18.9 | SIAE confirm inactive
Nc1nc2ccccc2cc1C(=O)NCc1ccc(-c2ccccc2)cc1	none (no result: HTRA1 inh)
COc1cccc(N/N=C/c2cccc(Br)c2O)c1	none
Cc1ccc(S(=O)(=O)N2CCCC2CNC(=O)c2ccccc2)cc1 (stereo not drawn)	SIAE primary 21.6 | SIAE confirm inactive
CC1(C(=O)Nc2ccccc2)CCN1C(=O)CCc1ccc(Cl)cc1Cl (stereo not drawn)	SIAE primary 18.9 (no result: HTRA1 inh) | SIAE confirm inactive
Clc1ccc2c(N/N=C/c3ccc(Br)cc3)ccnc2c1	SIAE primary 19 | SIAE confirm inactive
C=CC(=O)Nc1cccc(Oc2nc(Nc3ccc(N4CCN(C)CC4)cc3OC)ncc2Cl)c1	SIAE primary 19.8 (no result: HTRA1 inh) | SIAE confirm inactive
CCN(CCO)C(=O)c1ccc2nc(Cc3ccc(OC)cc3)oc2c1	SIAE primary 24.0 | SIAE confirm inactive
CC(C)c1ccc(NC(=O)COC(=O)CC2CCCC2)cc1	SIAE primary 20.0 | SIAE confirm inactive
C(=C\c1ccccc1)/CSc1nnc(-c2cccnc2)o1	SIAE primary 21 | SIAE confirm inactive
Cc1cc2c(NC(=O)CCCC(=O)O)cccc2nn1	none
CCOc1ccc2[nH]c3c(NCCc4ccc(OC)c(OC)c4)ncnc3c2c1	SIAE primary 19.3 | SIAE confirm inactive
O=C(COC(=O)/C=C/c1cccs1)Nc1nc(-c2ccccc2)cs1	none
Cc1ccc(SCC(=O)OCC(=O)N(CCC#N)c2ccccc2)cc1C	SIAE primary 29.4 | SIAE confirm inactive
COc1ccc(-n2ccn(CC(=O)Nc3ccc(OC)cc3OC)c(=O)c2=O)cc1	none
COCCNC(=O)c1cccc(OC2CCN(Cc3ccc(C(=O)OC)cc3)CC2)c1	SIAE primary 50.6 | SIAE confirm inactive
NC(=S)N/N=C/c1ccc2ccccc2c1	none
Cc1ccc(NS(=O)(=O)c2cccc(C(=O)NNC(=O)NC3CCCCC3)c2)c(C)c1	SIAE primary 17.7 | SIAE confirm inactive
CCOc1ccc(CCNC(=O)Cc2ccc(NC(=O)C3=C(C)OCCS3)cc2)cc1	SIAE primary 19 | SIAE confirm inactive
O=C1/C(=C\c2ccc(O)cc2)SC(=S)N1Cc1ccccc1	none
S=C(NCC1CCCO1)Nc1ccccc1 (stereo not drawn)	SIAE primary 21.1 | SIAE confirm inactive
O=C1CCCC(O)=C1N=Nc1c(Cl)cc(Cl)cc1Cl	SIAE primary 20.8 | SIAE confirm inactive
O=C(CCN1CCOCC1)N1CCCC(Nc2ccc(F)cc2)C1 (stereo not drawn)	SIAE primary 17.7 | SIAE confirm inactive
Cc1ccccc1C(=O)Nc1nnc(-c2cccnc2)o1	SIAE primary 18 | SIAE confirm inactive
O=C(Cc1c[nH]c2ccccc12)Nc1ccc(Nc2cccnc2)c(-c2ccc(-c3ccccc3)cc2F)c1	SIAE primary 22.0 (no result: HTRA1 inh) | SIAE confirm inactive
CCC(=O)c1ccc(OCC(O)CN2CCN(S(=O)(=O)c3ccc(NC(C)=O)cc3)CC2)cc1 (stereo not drawn)	none
CCN1C(=O)N[C@H]2C[C@H](C(=O)N3CCCC3)[C@H](C)[C@H](c3ccccc3)C[C@H]21	none (no result: HTRA1 inh)
N#Cc1cccc(NC(=O)Cn2cnc(S(=O)(=O)N3CCOCC3)c2)c1	none (no result: rCAG RNA binder, SIAE primary, ABHD4 inh, PRMT1 FP inh)
NS(=O)(=O)c1ccc(NC(=O)C(Sc2ccccc2)c2ccccc2)cc1 (stereo not drawn)	none
COc1ccc(-c2nnc(Nc3nc4c(OC)cccc4s3)o2)cc1	none
O=c1oc2ccccc2c(Nc2cccc3cccnc23)c1[N+](=O)[O-]	none
O=c1cc(-c2ccc(O)cc2)oc2cc(O)cc(O)c12	none
O=C(N/N=C/c1c[nH]c2ccccc12)c1cc(Cl)ccc1O	SIAE primary 17.5 | SIAE confirm inactive
Cc1ccc(NC(=O)CCCC(=O)O)c(-c2nc3ccccc3[nH]c2=O)c1	none
Cc1ccc(C)c(NC(=S)NCc2ccc3c(c2)OCO3)c1	SIAE primary 18.0 | SIAE confirm inactive
O=C(COC(=O)c1cnccn1)N=c1sccn1Cc1ccccc1Cl	SIAE primary 20.3 | SIAE confirm inactive
CCCCC(=O)NCCNC(=O)c1cc(OCC(F)(F)F)ccc1OCC(F)(F)F	SIAE primary 26.3 | SIAE confirm inactive
Cc1nn(-c2ccccc2)c2sc(C(=O)NCc3ccc4c(c3)OCO4)cc12	none (no result: HTRA1 inh)
CCOC(=O)CC[C@@]1(C(=O)OCC)C[C@@H](CC(=O)NCc2cccc3ccccc23)C(=O)N2CCCC=C21	none (no result: HTRA1 inh)
Cc1ccc(OCC(=O)OCc2nc3scc(-c4ccccc4)c3c(=O)[nH]2)cc1C	SIAE primary 18.4 | SIAE confirm inactive
Oc1ccc(/C=N/Nc2ccnc3cc(Cl)ccc23)c(O)c1	SIAE primary 27 | SIAE confirm 36
CCCc1cc(=O)oc2cc(OC3CCCCC3=O)ccc12 (stereo not drawn)	none
CCOC(=O)N1CCN(Cc2c(F)cccc2F)CC1	none
Cc1ccc(S(=O)(=O)N2[C@@H](c3ccc(Cl)cc3)C(C(=O)O)=CC[C@H]2c2cccc(C)c2)cc1	none
Cc1nnc(NS(=O)(=O)c2ccc(N)cc2)s1	none
